Source: PubChem BioAssay (several laboratories)
OX1R antag-1 = antagonists of human orexin 1 receptor (OX1R); inhibition, % at 6.6 µM; actives 1.8% (n = 330,000); OX1R-expressing cells, FRET antagonist read-out; O43613; AID 485270; in the data active = inhibition mostly above about 38%, no sharp cut-off; inactive = mostly below about 40%;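 also: 0% = agonist challenge alone and 100% = reference antagonist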
Target sequence (O43613 whole entry, looked up): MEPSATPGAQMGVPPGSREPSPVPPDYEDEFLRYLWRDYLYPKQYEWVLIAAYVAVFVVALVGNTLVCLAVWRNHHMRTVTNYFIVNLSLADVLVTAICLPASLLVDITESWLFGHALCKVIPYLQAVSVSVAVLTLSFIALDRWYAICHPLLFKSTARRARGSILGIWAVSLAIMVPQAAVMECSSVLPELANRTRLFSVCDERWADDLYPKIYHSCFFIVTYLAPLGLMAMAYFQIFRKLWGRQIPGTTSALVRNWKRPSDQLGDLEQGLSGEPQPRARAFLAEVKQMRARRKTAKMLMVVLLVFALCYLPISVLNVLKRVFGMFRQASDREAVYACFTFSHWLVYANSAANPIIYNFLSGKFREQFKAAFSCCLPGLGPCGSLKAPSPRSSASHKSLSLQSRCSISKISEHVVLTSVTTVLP
OX1R antag-2 = antagonists of human orexin 1 receptor. CHO/OX1R cells, Fluo-8 calcium fluorescence, orexin A. inhibition, % at 5 µM. actives 0.43% (n = 330,000). O43613. AID 434989;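 active = inhibition above its plate's threshold, mean inhibition of all tested compounds on the plate plus 3 SD, cut at about 37% in these data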;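 also: 0% = orexin A challenge wells and 100% = SB-334867-A antagonist wells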
EP2 antag = EP2 receptor (human) inhibition; inhibition, % at 25 µM; AID 1422; P43116; C6 glioma cells expressing human EP2, cAMP TR-FRET; cells stimulated with saturating PGE2; actives 0.52% (n = 260,000);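 active = percent inhibition above 40 after rounding to a whole number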;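 also: rat C6 glioma host cells with rolipram phosphodiesterase inhibitor present; the protocol text gives 20 µM as final concentration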
GPR7 antag = human neuropeptides B/W receptor 1 antagonism. actives 1.1% (n = 290,000). inhibition, % at 4.4 µM. AID 1861. P48145. GPR7-expressing cells, fluorescence antagonist assay; in the data active = inhibition above about 16%, passing the limit was not always enough;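 also: cells stimulated with the agonist NPW; 0% = agonist with vehicle and 100% = vehicle without agonist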
CHO parental Ca = counter-screen: ATP calcium response change in parental CHO cells | AID 463079 | actives 0.63% (n = 330,000) | inhibition, % at 5.6 µM | parental CHO-K1, ATP-induced calcium, Fluo-8 fluorescence;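 active = inhibition above that plate's mean sample inhibition plus 3 SD, cut at about 26% in these data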;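 also: 0% = ATP-challenged DMSO wells and 100% = DMSO wells without ATP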
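material = parental CHO cells | also added = ATP as calcium-mobilizing challenge | dosing = single point at 5.6 µM | detection = intracellular calcium via Fluo-8 no-wash fluorescent dye | read-out = % inhibition | benchmarks = low control ATP plus DMSO, high control DMSO only | repeats = one well per compound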
EP2 modulator = modulators of human EP2 prostaglandin E2 receptor | AID 940 | actives 0.83% (n = 260,000) | induction, % at 25 µM | EP2-expressing cells, cAMP HTRF FRET, PGE2 co-stimulation;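 active = compounds whose cAMP rise, as percent of the full-agonist control response, exceeds 60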;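 also: rat C6 glioma line stably carrying human EP2 under a CMV promoter; the protocol text gives 20 µM as final concentration; 100% = response of wells given 1 µM PGE2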
OX1R HTRF conf = OX1R (human) antagonism, HTRF confirmed; OX1R-expressing cells, HTRF antagonist assay; inhibition, % at 6.6 µM; shares compounds with OX1R antag-1; actives 49% (n = 1,800); in the data active = inhibition above about 55%;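 also: CHO cells expressing OX1R stimulated with orexin A at about EC80; 0% = agonist challenge alone and 100% = reference antagonist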
CHO-K1 HTRF = signal in parental CHO-K1 cells, OX1R antagonist counter-screen. shares compounds with OX1R antag-1. HTRF counterscreen. inhibition, % at 6.6 µM. actives 48% (n = 1,800); in the data active = inhibition above about 17%;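 also: 0% = agonist challenge with vehicle and 100% = vehicle alone without agonist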
Active calls of the source: *. Shown are actives, neighbours in structure and some others; about 3.7% of the full set was active somewhere.

Screening N/C(=N\OC(=O)c1ccc(Cl)c([N+](=O)[O-])c1)c1ccccn1 returned OX1R antag-1 114.0*, OX1R antag-2 3.5, EP2 antag 5.7, GPR7 antag -5.3, CHO parental Ca 11.4, EP2 modulator -38.3, OX1R HTRF conf 50.8 and CHO-K1 HTRF 58.3*.
`Cc1ccc(-n2nc(C)c3c(C)c(CCC(=O)NC(C)c4ccccc4)c(C)nc32)cc1` (stereo unspecified) gave OX1R antag-1 14.4, OX1R antag-2 -12.7, EP2 antag 11.0, GPR7 antag -9.1, CHO parental Ca -11.5 and EP2 modulator 7.7.
For Cn1cc([N+](=O)[O-])c(C(=O)N/N=C/c2ccc([N+](=O)[O-])cc2)n1 the results were OX1R antag-1 109.5*, OX1R antag-2 -17.0, EP2 antag 4.8, GPR7 antag -10.4, CHO parental Ca -13.3, EP2 modulator 0.4, OX1R HTRF conf 49.1 and CHO-K1 HTRF 58.5*.
c1ccc(CN2CCN(Cc3cccnc3)CC2)nc1 was read as EP2 antag 9.2 and EP2 modulator -15.5.
For C[C@@H](Cn1nnc2ccccc21)NC(=O)CCn1ncc2ccccc21 the results were EP2 antag 12.5 and EP2 modulator -27.7.
For Cc1ccc(/C(O)=C2/C(=O)C(=O)N(CCN3CCOCC3)C2c2ccccn2)cc1 (stereo unspecified) the results were OX1R antag-1 82.3*, OX1R antag-2 -2.5, EP2 antag 9.8, GPR7 antag 2.9, CHO parental Ca 15.0, EP2 modulator 33.4, OX1R HTRF conf 23.7 and CHO-K1 HTRF 32.7*.
Cc1cccn2c(=O)c3cc(C#N)c(=O)n(-c4c(C)n(C)n(-c5ccccc5)c4=O)c3nc12 was read as OX1R antag-1 147.4*, OX1R antag-2 -19.4, EP2 antag 10.6, GPR7 antag -8.7, CHO parental Ca 3.2, EP2 modulator 27.0, OX1R HTRF conf 52.9 and CHO-K1 HTRF 55.0*.
CC(=O)Nc1ccc2c(c1)C(=O)c1ccccc1C2=O was read as OX1R antag-1 102.2*, OX1R antag-2 -5.5, EP2 antag 3.3, GPR7 antag -2.9, CHO parental Ca 0.4, EP2 modulator -5.6, OX1R HTRF conf 69.8* and CHO-K1 HTRF 39.4*.
Cc1ccc(C(=O)NNC(=O)C2CC2)cc1Br was read as OX1R antag-1 6.9, OX1R antag-2 0.3, GPR7 antag -2.7 and CHO parental Ca 3.5.
`CC(=O)NC1=C(NC2CCS(=O)(=O)C2)C(=O)c2ccccc2C1=O` (stereo unspecified) gave OX1R antag-1 141.2*, OX1R antag-2 -4.0, EP2 antag 7.6, GPR7 antag -4.3, CHO parental Ca -7.3, EP2 modulator 23.4, OX1R HTRF conf 68.6* and CHO-K1 HTRF 94.2*.
COc1ccccc1NC(=O)COC(=O)c1ccc([N+](=O)[O-])s1 was read as OX1R antag-1 90.7*, OX1R antag-2 -13.1, EP2 antag 12.7, GPR7 antag -16.2, CHO parental Ca -13.5, EP2 modulator -67.3, OX1R HTRF conf 37.1 and CHO-K1 HTRF 48.4*.
Screening Clc1ccccc1C(Nc1cnccn1)Nc1cnccn1 returned EP2 antag 11.3 and EP2 modulator 22.6.
Screening O=C1/C(=N\S(=O)(=O)c2cccs2)C([n+]2ccccc2)=C([O-])c2ccccc21 returned OX1R antag-1 94.1*, OX1R antag-2 -8.3, EP2 antag 6.8, GPR7 antag -8.2, CHO parental Ca -8.0, EP2 modulator -14.7, OX1R HTRF conf 77.5* and CHO-K1 HTRF 118.7*.
COC(=O)Cn1c(=N)n(CCN2CCCCC2)c2ccccc21 was read as OX1R antag-1 96.0*, OX1R antag-2 -7.4, EP2 antag 10.1, GPR7 antag -3.1, CHO parental Ca -4.0, EP2 modulator -13.1, OX1R HTRF conf 13.6 and CHO-K1 HTRF -11.7.
For Cc1ccccc1N1C(S)=C(C#N)C(=O)NC1c1cccs1 (stereo unspecified) the results were OX1R antag-1 9.6, OX1R antag-2 -7.3, EP2 antag 7.2, GPR7 antag 9.3, CHO parental Ca -9.5 and EP2 modulator -16.2.
For COc1ccc(CNC(=O)c2nnn(Cc3ccc(OC)cc3)c2N)cc1 the results were OX1R antag-1 4.1, OX1R antag-2 -13.8, EP2 antag 13.1, GPR7 antag -8.4, CHO parental Ca -10.4 and EP2 modulator 12.9.
CCN(CC)c1ccc2cc(C(C)=O)c(=O)oc2c1 was read as OX1R antag-1 95.7*, OX1R antag-2 8.3, EP2 antag 9.9, GPR7 antag -6.5, CHO parental Ca 8.4, EP2 modulator 9.7, OX1R HTRF conf 34.3 and CHO-K1 HTRF 8.2.
`CC(=O)N/C(=C/c1ccccc1)c1ccccc1` gave OX1R antag-1 -0.7, OX1R antag-2 -12.7 and CHO parental Ca -12.6.
`CCOc1ccc(CN(C)C(=O)c2cc3ccccc3o2)cc1OC` gave OX1R antag-1 15.9, OX1R antag-2 -27.5, GPR7 antag -10.6 and CHO parental Ca -0.6.
`CC(=O)c1nnn(-c2ccc([N+](=O)[O-])cc2)c1C` gave OX1R antag-1 123.5*, OX1R antag-2 -10.9, EP2 antag 10.6, GPR7 antag -16.4, CHO parental Ca -3.8, EP2 modulator 37.4, OX1R HTRF conf 41.8 and CHO-K1 HTRF 59.4*.
`COC(=O)Nc1nn(-c2ccc(C)cc2)c(=O)c(C#N)c1C` gave OX1R antag-1 137.0*, OX1R antag-2 0.8, EP2 antag 15.9, GPR7 antag -6.0, CHO parental Ca -10.9, EP2 modulator -5.0, OX1R HTRF conf 56.3* and CHO-K1 HTRF 67.7*.
`O=[N+]([O-])c1cnccc1Nc1ccc(F)cc1` gave OX1R antag-1 127.2*, OX1R antag-2 -16.0, EP2 antag 18.8, GPR7 antag -12.2, CHO parental Ca 5.8, EP2 modulator 13.7, OX1R HTRF conf 36.5 and CHO-K1 HTRF 33.4*.
`Cc1cccc(N/C=C/C(=C(C#N)C#N)N(C)C)c1` gave OX1R antag-1 5.7, OX1R antag-2 1.8, EP2 antag 3.3, GPR7 antag -11.8, CHO parental Ca -3.1 and EP2 modulator 0.3.
Screening C/C(=N\NC(=O)c1cccc(N/N=C(\C)c2cc(O)ccc2O)c1)c1cc(O)ccc1O returned OX1R antag-1 12.3, OX1R antag-2 -10.8, EP2 antag 37.4, GPR7 antag 2.9, CHO parental Ca -10.3 and EP2 modulator -40.8.
Screening COc1cccc(Nc2ncnc3c2cnn3-c2cccc(C)c2)c1 returned OX1R antag-1 91.9*, OX1R antag-2 8.2, EP2 antag 6.2, GPR7 antag 3.1, CHO parental Ca -9.6, EP2 modulator -28.8, OX1R HTRF conf 45.5 and CHO-K1 HTRF 0.4.
